From ChEMBL document CHEMBL5154854, “Identification of a Vitamin-D Receptor Antagonist, MeTC7, which Inhibits the Growth of Xenograft and Transgenic Tumors In Vivo” (J Med Chem, 2022) come the findings set out here.

For the test, the target named is T1, Vitamin D3 receptor (Homo sapiens) (UniProt P11473).
T1 sequence (whole entry): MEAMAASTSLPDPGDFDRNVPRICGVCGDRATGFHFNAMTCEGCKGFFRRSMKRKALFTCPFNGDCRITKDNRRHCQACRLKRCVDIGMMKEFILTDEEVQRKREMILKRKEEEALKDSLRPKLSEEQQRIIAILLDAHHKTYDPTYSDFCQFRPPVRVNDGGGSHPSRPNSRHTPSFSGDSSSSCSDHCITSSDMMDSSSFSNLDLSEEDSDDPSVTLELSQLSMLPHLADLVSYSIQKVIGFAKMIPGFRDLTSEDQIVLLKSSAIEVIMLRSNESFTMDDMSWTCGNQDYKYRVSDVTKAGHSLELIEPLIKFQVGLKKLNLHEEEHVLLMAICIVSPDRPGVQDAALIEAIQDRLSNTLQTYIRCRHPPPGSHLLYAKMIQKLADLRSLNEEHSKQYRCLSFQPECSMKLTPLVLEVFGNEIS
In words: Antagonist activity at VDR LBD (unknown origin) using Alexa Fluor 647-labeled SRC2-3 as substrate incubated for 2 hrs in presence of calcitriol by fluorescence polarization assay. An outline of the steps:
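VDR-LBD (0.1 μM) with Alexa Fluor 647-labelled SRC2-3 (17.5 nM) and 10 nM 1,25(OH)2D3 in 25 mM PIPES, 50 mM NaCl, 0.01% NP-40, pH 6.75. Compounds were serially diluted 1:2 from 10 mM DMSO stocks and incubated 2 h. Polarization was read at 635/685 nm. Three independent experiments in quadruplicate; IC50 by variable-slope nonlinear regression.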
Background: Fluorescence polarisation rises when a labelled molecule tumbles more slowly, as on binding a larger partner.

Each structure is given as a SMILES string. Bounds are passed on as bounds.

For `CC(C)CCC[C@@H](C)[C@H]1CC[C@@H]2[C@]1(C)CCC1[C@]23C=C[C@]2(C[C@@H](O)CC[C@]12C)n1c(=O)n(C)c(=O)n13` (stereo partly specified), the Activity is more than 100 µM.
